Laboratory results as given in ChEMBL document CHEMBL1143122, “Novel analogs of D-e-MAPP and B13. Part 1: synthesis and evaluation as potential anticancer agents” (Bioorg Med Chem, 2008).

What was measured:
U-251 = test: Antiproliferative activity against human U251 cells after 48 hrs; assay type: functional; conditions: U-251, 48 h
Outline: (§1)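 NCI 60-cell-line screen. Lines grown in RPMI 1640 with 5% fetal bovine serum and 2 mM L-glutamine, plated at 5,000–40,000 cells/well according to doubling time, left 24 h at 37 °C in 5% CO2. Drug stocks in DMSO at 400-fold the top final concentration. Five 10-fold dilutions, 10−4 to 10−8 M, incubated 48 h. Growth read spectrophotometrically as net protein; GI50 taken as 50% reduction.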

LOX IMVI = test: Antiproliferative activity against human LOXIMVI cells after 48 hrs; assay type: functional
Outline: (§2)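 NCI 60-cell screen. Cells were grown in RPMI 1640 with 5% FBS and 2 mM L-glutamine, then plated at 5,000–40,000 cells/well according to doubling time and preincubated for 24 h at 37 °C in 5% CO2. Compounds were dissolved in DMSO at 400× the top final concentration and tested at five 10-fold dilutions from 10−4 to 10−8 M for 48 h. Growth was read spectrophotometrically; GI50 is 50% net protein reduction.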

Malme-3M = test: Antiproliferative activity against human MALME3M cells after 48 hrs; assay type: functional; outline: as §2
SK-MEL-2 = test: Antiproliferative activity against human SKMEL2 cells after 48 hrs; assay type: functional; conditions: SK-MEL-2, 48 h; outline: as §2
SK-MEL-28 = test: Antiproliferative activity against human SKMEL28 cells after 48 hrs; assay type: functional; conditions: SK-MEL-28, 48 h; outline: as §2
SK-MEL-5 = test: Antiproliferative activity against human SKMEL5 cells after 48 hrs; assay type: functional; conditions: SK-MEL-5, 48 h; outline: as §2
UACC-62 = test: Antiproliferative activity against human UACC62 cells after 48 hrs; assay type: functional; conditions: UACC-62, 48 h; outline: as §1
OVCAR-3 = test: Antiproliferative activity against human OVCAR-3 cells after 48 hrs; assay type: functional; conditions: OVCAR-3, 48 h; outline: as §2
OVCAR-4 = test: Antiproliferative activity against human OVCAR4 cells after 48 hrs; assay type: functional; conditions: OVCAR-4, 48 h; outline: as §2
OVCAR-5 = test: Antiproliferative activity against human OVCAR5 cells after 48 hrs; assay type: functional; conditions: OVCAR-5, 48 h; outline: as §2
786-0 = test: Antiproliferative activity against human 786-0 cells after 48 hrs; assay type: functional; conditions: 786-0, 48 h; outline: as §2
ACHN = test: Antiproliferative activity against human ACHN cells after 48 hrs; assay type: functional; outline: as §2
CAKI-1 = test: Antiproliferative activity against human CAKI1 cells after 48 hrs; assay type: functional; conditions: CAKI-1, 48 h; outline: as §2
RXF 393 = test: Antiproliferative activity against human RXF393 cells after 48 hrs; assay type: functional; conditions: RXF 393, 48 h; outline: as §2
UO-31 = test: Antiproliferative activity against human UO31 cells after 48 hrs; assay type: functional; conditions: UO-31, 48 h; outline: as §1
PC-3 = test: Antiproliferative activity against human PC3 cells after 48 hrs; assay type: functional; conditions: PC-3, 48 h; outline: as §2
DU-145 = test: Antiproliferative activity against human DU145 cells after 48 hrs; assay type: functional; conditions: DU-145, 48 h; outline: as §2
MDA-MB-231 = test: Antiproliferative activity against human MDA-MB-231 cells after 48 hrs; assay type: functional; conditions: MDA-MB-231, 48 h; outline: as §2
MDA-MB-435 = test: Antiproliferative activity against human MDA-MB-435 cells after 48 hrs; assay type: functional; outline: as §2
NCI-H226 = test: Antiproliferative activity against human NCI-H226 cells after 48 hrs; assay type: functional; conditions: NCI-H226, 48 h; outline: as §2
NCI-H322M = test: Antiproliferative activity against human NCI-H322M cells after 48 hrs; assay type: functional; outline: as §2
NCI-H460 = test: Antiproliferative activity against human NCI-H460 cells after 48 hrs; assay type: functional; conditions: NCI-H460, 48 h; outline: as §2
NCI-H522 = test: Antiproliferative activity against human NCI-H522 cells after 48 hrs; assay type: functional; conditions: NCI-H522, 48 h; outline: as §2
COLO 205 = test: Antiproliferative activity against human COLO205 cells after 48 hrs; assay type: functional; conditions: COLO 205, 48 h; outline: as §2
HCT-116 = test: Antiproliferative activity against human HCT116 cells after 48 hrs; assay type: functional; conditions: HCT-116, 48 h; outline: as §2
HCT-15 = test: Antiproliferative activity against human HCT15 cells after 48 hrs; assay type: functional; conditions: Homo sapiens, HCT-15, 48 h; outline: as §2
KM12 = test: Antiproliferative activity against human KM12 cells after 48 hrs; assay type: functional; conditions: Homo sapiens, KM12, 48 h; outline: as §2
SF-295 = test: Antiproliferative activity against human SF295 cells after 48 hrs; assay type: functional; conditions: SF-295, 48 h; outline: as §2
SNB-19 = test: Antiproliferative activity against human SNB19 cells after 48 hrs; assay type: functional; conditions: SNB-19, 48 h; outline: as §2
MCF7 = test: Antiproliferative activity against human MCF7 cells after 48 hrs; assay type: functional, cell-based; conditions: MCF7, 48 h
CCRF-CEM = test: Antiproliferative activity against human CCRF-CEM cells after 48 hrs; assay type: functional; outline: as §2
[1] = Antiproliferative activity against human […] cells after 48 hrs; assay type: functional; outline: as §2
[2] = read-out: Log LC50 (the source's name) (converted)

## C[C@@H](NC(=O)CCCCCCCCCCCCCCC[n+]1ccccc1)[C@@H](O)c1ccccc1.[Br-]
U-251
  GI50: 1.41 µM
U-251; [2]
  CC50: 5.25 µM
U-251; read-out: Log TGI (converted)
  TGI: 2.75 µM
LOX IMVI
  GI50: 3.55 µM
  LC50: 51.3 µM
LOX IMVI; read-out: Log TGI (converted)
  TGI: 13.5 µM
Malme-3M
  GI50: 1.66 µM
  LC50: 5.75 µM
Malme-3M; read-out: Log TGI (converted)
  TGI: 3.09 µM
SK-MEL-2
  GI50: 2.19 µM
SK-MEL-2; read-out: Log TGI (converted)
  TGI: 4.37 µM
SK-MEL-28
  GI50: 1.7 µM
  LC50: 5.75 µM
SK-MEL-28; read-out: Log TGI (converted)
  TGI: 3.16 µM
SK-MEL-5
  GI50: 1.58 µM
SK-MEL-5; [2]
  CC50: 5.5 µM
SK-MEL-5; read-out: Log TGI (converted)
  TGI: 2.95 µM
UACC-62
  GI50: 1.48 µM
  LC50: 5.75 µM
UACC-62; read-out: Log TGI (converted)
  TGI: 2.88 µM
OVCAR-3
  GI50: 1.1 µM
OVCAR-3; read-out: Log TGI (converted)
  TGI: 2.4 µM
OVCAR-4
  GI50: 1.7 µM
  LC50: > 100 µM
OVCAR-4; read-out: Log TGI (converted)
  TGI: 5.37 µM
OVCAR-5
  GI50: 5.25 µM
OVCAR-5; [2]
  CC50: 50.1 µM
OVCAR-5; read-out: Log TGI (converted)
  TGI: 18.2 µM
786-0
  GI50: 2.63 µM
786-0; [2]
  CC50: 34.7 µM
786-0; read-out: Log TGI (converted)
  TGI: 8.51 µM
ACHN
  GI50: 17 µM
ACHN; [2]
  CC50: 64.6 µM
ACHN; read-out: Log TGI (converted)
  TGI: 33.1 µM
CAKI-1
  GI50: 1.38 µM
CAKI-1; [2]
  CC50: 66.1 µM
CAKI-1; read-out: Log TGI (converted)
  TGI: 30.2 µM
RXF 393
  GI50: 4.57 µM
RXF 393; [2]
  CC50: 97.7 µM
RXF 393; read-out: Log TGI (converted)
  TGI: 24 µM
UO-31
  GI50: 19.1 µM
  LC50: 93.3 µM
UO-31; read-out: Log TGI (converted)
  TGI: 41.7 µM
PC-3
  GI50: 1.38 µM
  LC50: 15.1 µM
PC-3; read-out: Log TGI (converted)
  TGI: 3.98 µM
DU-145
  GI50: 3.47 µM
DU-145; [2]
  CC50: 49 µM
DU-145; read-out: Log TGI (converted)
  TGI: 15.1 µM
MDA-MB-231
  GI50: 1.74 µM
  LC50 (50% lethal concentration): 7.59 µM
MDA-MB-231; read-out: Log TGI (converted)
  TGI: 3.63 µM
MDA-MB-435
  GI50: 1.58 µM
MDA-MB-435; Homo sapiens, MDA-MB-435, 48 h
  GI50: 1.78 µM
  LC50: 5.5 µM
MDA-MB-435; Homo sapiens, MDA-MB-435, 48 h, read-out: Log TGI (converted)
  TGI: 2.95 µM
NCI-H226
  GI50: 4.17 µM
NCI-H226; [2]
  CC50: > 100 µM
NCI-H226; read-out: Log TGI (converted)
  TGI: 22.9 µM
NCI-H322M
  GI50: 11 µM
NCI-H322M; [2]
  CC50: 49 µM
NCI-H322M; read-out: Log TGI (converted)
  TGI: 22.9 µM
NCI-H460
  GI50: 2.95 µM
NCI-H460; [2]
  CC50: > 100 µM
NCI-H460; read-out: Log TGI (converted)
  TGI: 11.5 µM
NCI-H522
  GI50: 1.48 µM
NCI-H522; read-out: Log TGI (converted)
  TGI: 3.63 µM
COLO 205
  GI50: 1.38 µM
COLO 205; read-out: Log TGI (converted)
  TGI: 3.02 µM
HCT-116
  GI50: 3.39 µM
  LC50: 58.9 µM
HCT-116; read-out: Log TGI (converted)
  TGI: 13.2 µM
HCT-15
  GI50: 17.8 µM
  LC50: 58.9 µM
HCT-15; read-out: Log TGI (converted)
  TGI: 32.4 µM
KM12
  GI50: 1.74 µM
KM12; [2]
  CC50: 5.75 µM
KM12; read-out: Log TGI (converted)
  TGI: 3.16 µM
SF-295
  GI50: 8.32 µM
  LC50: 63.1 µM
SF-295; read-out: Log TGI (converted)
  TGI: 24 µM
SNB-19
  GI50: 1.58 µM
SNB-19; read-out: Log TGI (converted)
  TGI: 3.09 µM
MCF7
  GI50: 1.58 µM
  LC50: 8.51 µM
MCF7; read-out: Log TGI (converted)
  TGI: 3.72 µM
CCRF-CEM
  GI50: < 0.01 µM
[1]
  GI50: 2.57 µM
  LC50: > 100 µM
[1]; read-out: Log TGI (converted)
  TGI: 8.71 µM
